# ChEMBL document CHEMBL4622923, “Discovery of 4-Phenylpiperidine-2-Carboxamide Analogues as Serotonin 5-HT2C Receptor-Positive Allosteric Modulators with Enhanced Drug-like Properties” (J Med Chem, 2020)
# Assays:
# [1] = target: Sodium-dependent serotonin transporter (Homo sapiens) (UniProt P31645); test: Displacement of [3H]-citalopram from human SERT stably expressed in HEK cell membranes at 10 uM incubated for 90 mins under dark condition by scintillation counting analysis relative to control
# Sequence of Sodium-dependent serotonin transporter (Homo sapiens) (P31645 whole entry, looked up): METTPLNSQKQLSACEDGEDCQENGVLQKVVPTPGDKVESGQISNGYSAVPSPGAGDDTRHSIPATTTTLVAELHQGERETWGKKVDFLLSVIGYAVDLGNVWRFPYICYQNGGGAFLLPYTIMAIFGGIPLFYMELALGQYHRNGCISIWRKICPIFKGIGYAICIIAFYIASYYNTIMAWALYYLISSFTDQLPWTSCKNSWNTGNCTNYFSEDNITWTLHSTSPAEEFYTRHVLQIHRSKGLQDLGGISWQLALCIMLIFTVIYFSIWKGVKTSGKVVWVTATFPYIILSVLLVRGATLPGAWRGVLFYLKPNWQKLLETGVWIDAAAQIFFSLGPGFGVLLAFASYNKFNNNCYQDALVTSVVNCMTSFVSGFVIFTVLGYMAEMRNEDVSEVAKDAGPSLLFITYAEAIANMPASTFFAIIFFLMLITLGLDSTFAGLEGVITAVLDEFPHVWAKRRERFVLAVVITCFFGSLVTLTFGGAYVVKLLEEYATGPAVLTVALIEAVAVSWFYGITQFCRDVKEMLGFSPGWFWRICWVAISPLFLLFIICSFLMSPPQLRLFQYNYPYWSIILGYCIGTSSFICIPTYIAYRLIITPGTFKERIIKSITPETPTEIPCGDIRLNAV
# [2] = target: D(1B) dopamine receptor (Homo sapiens) (UniProt P21918); test: Displacement of [3H]-SCH23390 from human dopamine D5 receptor expressed in HEKT cell membranes at 10 uM incubated for 90 mins under dark condition by scintillation counting analysis relative to control
# Sequence of D(1B) dopamine receptor (Homo sapiens) (P21918 whole entry): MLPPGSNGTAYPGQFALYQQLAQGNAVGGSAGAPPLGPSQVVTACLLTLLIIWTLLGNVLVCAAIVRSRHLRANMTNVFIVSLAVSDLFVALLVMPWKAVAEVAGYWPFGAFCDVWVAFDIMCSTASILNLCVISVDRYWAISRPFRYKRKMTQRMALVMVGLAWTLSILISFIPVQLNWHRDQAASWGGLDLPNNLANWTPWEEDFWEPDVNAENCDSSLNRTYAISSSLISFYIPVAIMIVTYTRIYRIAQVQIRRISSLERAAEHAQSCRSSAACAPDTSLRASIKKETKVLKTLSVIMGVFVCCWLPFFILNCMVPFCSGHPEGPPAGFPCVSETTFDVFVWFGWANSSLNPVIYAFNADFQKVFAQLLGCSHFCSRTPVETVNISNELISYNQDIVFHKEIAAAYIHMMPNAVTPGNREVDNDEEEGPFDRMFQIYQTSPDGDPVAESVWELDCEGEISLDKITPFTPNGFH
# [3] = target: D(3) dopamine receptor (Homo sapiens) (UniProt P35462); test: Displacement of [3H]-N-methylspiperone from dopamine D3 receptor (unknown origin) at 10 uM incubated for 90 mins under dark condition by scintillation counting analysis relative to control
# Sequence of D(3) dopamine receptor (Homo sapiens) (P35462 whole entry): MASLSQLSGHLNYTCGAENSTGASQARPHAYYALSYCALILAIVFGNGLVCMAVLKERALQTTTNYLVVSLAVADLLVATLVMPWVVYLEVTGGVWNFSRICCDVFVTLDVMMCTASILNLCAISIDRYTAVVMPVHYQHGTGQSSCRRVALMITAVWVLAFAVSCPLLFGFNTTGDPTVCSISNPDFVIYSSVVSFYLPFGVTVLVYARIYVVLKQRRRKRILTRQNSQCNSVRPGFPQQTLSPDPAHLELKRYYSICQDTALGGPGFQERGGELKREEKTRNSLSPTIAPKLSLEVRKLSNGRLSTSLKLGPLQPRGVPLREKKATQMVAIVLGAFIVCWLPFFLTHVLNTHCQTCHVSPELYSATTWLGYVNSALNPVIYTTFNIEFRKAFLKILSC
# [4] = target: D(2) dopamine receptor (Homo sapiens) (UniProt P14416); test: Displacement of [3H]-N-methylspiperone from human dopamine D2 receptor at 10 uM incubated for 90 mins under dark condition by scintillation counting analysis relative to control
# Sequence of D(2) dopamine receptor (Homo sapiens) (P14416 whole entry): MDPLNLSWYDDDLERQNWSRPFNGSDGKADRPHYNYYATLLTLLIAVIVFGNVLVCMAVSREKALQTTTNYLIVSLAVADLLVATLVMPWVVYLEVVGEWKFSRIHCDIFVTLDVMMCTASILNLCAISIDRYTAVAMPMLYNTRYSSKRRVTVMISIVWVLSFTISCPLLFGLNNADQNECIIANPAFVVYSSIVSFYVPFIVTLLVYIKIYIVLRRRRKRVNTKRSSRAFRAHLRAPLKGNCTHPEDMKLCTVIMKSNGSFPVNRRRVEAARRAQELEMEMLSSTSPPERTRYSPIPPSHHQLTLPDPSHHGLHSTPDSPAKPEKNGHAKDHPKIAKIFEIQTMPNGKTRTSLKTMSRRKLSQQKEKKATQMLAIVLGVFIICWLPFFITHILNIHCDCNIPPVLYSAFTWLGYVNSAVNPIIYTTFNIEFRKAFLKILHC
# [5] = target: 5-hydroxytryptamine receptor 6 (Homo sapiens) (UniProt P50406); test: Displacement of [3H]-LSD from human 5HT6 stably expressed in HEK cell membranes at 10 uM incubated for 90 mins under dark condition by scintillation counting analysis relative to control
# [6] = target: 5-hydroxytryptamine receptor 3A (Homo sapiens) (UniProt P46098); test: Displacement of [3H]-LY278584 from human 5HT3R transiently expressed in HEKT cell membranes at 10 uM incubated for 90 mins under dark condition by scintillation counting analysis relative to control
# Sequence of 5-hydroxytryptamine receptor 3A (Homo sapiens) (P46098 whole entry): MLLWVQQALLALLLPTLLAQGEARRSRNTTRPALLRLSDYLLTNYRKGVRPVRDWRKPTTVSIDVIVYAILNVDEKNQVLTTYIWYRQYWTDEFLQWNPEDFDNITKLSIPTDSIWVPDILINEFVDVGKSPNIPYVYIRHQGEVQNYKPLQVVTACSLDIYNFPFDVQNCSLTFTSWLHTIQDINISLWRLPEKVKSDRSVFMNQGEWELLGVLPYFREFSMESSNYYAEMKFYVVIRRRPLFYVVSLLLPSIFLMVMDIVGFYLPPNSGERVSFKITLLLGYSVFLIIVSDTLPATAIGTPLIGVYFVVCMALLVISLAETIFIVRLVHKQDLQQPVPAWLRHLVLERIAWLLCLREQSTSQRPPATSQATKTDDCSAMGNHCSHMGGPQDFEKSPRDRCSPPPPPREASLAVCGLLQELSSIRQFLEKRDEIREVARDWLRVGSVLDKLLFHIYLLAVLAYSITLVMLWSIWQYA
# [7] = target: T1, 5-hydroxytryptamine receptor 2C (Homo sapiens) (UniProt P28335); test: Displacement of [3H]-mesulergine from human 5HT2C expressed in HEKT cell membranes at 10 uM incubated for 90 mins under dark condition by scintillation counting analysis relative to control
# T1 sequence (whole entry): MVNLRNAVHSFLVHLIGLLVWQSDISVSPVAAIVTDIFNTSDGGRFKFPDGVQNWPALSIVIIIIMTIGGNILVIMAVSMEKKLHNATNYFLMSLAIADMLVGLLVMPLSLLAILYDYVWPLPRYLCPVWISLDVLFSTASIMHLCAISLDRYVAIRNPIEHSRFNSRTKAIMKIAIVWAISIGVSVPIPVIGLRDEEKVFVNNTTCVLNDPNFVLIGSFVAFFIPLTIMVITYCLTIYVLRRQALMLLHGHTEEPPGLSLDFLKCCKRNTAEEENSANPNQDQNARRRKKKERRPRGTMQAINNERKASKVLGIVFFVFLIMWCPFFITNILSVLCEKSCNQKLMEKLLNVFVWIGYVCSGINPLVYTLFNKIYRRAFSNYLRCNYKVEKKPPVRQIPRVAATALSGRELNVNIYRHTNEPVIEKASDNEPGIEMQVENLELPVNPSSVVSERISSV
# 5-HT2B receptor = 5-HT2B receptor (Homo sapiens, UniProt P41595); test: Displacement of [3H]-LSD from human 5HT2B stably expressed in HEK cell membranes at 10 uM incubated for 90 mins under dark condition by scintillation counting analysis relative to control; settings: membranes of HEK cells stably expressing human 5HT2B, probe [3H]-LSD
# Sequence of 5-HT2B receptor (P41595 whole entry): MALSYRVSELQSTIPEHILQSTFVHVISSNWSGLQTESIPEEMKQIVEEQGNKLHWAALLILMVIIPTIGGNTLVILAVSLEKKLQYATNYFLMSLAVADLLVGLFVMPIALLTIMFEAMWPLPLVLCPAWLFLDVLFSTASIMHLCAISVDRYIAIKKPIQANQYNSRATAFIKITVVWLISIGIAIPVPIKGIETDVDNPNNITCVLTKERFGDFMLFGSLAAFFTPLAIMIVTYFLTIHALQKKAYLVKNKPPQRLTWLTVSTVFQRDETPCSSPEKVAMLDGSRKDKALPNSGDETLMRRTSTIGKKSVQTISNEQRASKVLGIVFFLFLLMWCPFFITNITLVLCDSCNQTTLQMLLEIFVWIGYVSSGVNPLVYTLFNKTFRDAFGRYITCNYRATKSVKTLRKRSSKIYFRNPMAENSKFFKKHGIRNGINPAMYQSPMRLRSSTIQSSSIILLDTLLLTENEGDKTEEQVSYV
# [8] = target: Alpha-2A adrenergic receptor (Homo sapiens) (UniProt P08913); test: Displacement of [3H]-rauwolscine from human adrenergic alpha2A receptor transiently expressed in HEKT cell membranes at 10 uM incubated for 90 mins under dark condition by scintillation counting analysis relative to control
# Sequence of Alpha-2A adrenergic receptor (Homo sapiens) (P08913 whole entry): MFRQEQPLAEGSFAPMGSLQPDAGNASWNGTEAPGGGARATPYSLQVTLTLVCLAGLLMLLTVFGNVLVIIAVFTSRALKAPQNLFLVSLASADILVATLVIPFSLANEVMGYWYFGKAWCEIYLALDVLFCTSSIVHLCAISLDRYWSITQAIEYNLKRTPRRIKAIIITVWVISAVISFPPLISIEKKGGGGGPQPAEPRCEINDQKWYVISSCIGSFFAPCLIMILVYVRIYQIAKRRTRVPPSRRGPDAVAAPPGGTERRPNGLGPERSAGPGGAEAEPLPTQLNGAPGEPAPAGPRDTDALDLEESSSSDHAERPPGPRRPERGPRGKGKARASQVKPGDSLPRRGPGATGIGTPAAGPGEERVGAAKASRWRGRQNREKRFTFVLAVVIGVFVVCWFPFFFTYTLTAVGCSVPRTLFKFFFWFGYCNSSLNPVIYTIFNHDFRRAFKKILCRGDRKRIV
# [9] = target: 5-hydroxytryptamine receptor 1D (Homo sapiens) (UniProt P28221); test: Displacement of [3H]-GR125743 from human 5HT1D transiently expressed in HEKT cell membranes at 10 uM incubated for 90 mins under dark condition by scintillation counting analysis relative to control
# Sequence of 5-hydroxytryptamine receptor 1D (Homo sapiens) (P28221 whole entry): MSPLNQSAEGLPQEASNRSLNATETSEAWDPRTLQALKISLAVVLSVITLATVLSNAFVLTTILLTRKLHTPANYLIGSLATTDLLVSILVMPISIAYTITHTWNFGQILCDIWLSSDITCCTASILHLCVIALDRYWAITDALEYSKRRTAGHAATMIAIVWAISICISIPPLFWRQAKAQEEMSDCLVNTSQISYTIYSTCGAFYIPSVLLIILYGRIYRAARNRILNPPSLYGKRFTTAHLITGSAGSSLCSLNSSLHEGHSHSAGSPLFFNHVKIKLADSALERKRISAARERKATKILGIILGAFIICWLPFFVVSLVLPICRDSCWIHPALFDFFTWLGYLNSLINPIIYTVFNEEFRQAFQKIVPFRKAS
# [10] = target: Sodium-dependent noradrenaline transporter (Homo sapiens, UniProt P23975); test: Displacement of [3H]-nisoxetine from human NET stably expressed in HEK cell membranes incubated for 90 mins under dark condition by scintillation counting analysis
# Sequence of Sodium-dependent noradrenaline transporter (P23975 whole entry): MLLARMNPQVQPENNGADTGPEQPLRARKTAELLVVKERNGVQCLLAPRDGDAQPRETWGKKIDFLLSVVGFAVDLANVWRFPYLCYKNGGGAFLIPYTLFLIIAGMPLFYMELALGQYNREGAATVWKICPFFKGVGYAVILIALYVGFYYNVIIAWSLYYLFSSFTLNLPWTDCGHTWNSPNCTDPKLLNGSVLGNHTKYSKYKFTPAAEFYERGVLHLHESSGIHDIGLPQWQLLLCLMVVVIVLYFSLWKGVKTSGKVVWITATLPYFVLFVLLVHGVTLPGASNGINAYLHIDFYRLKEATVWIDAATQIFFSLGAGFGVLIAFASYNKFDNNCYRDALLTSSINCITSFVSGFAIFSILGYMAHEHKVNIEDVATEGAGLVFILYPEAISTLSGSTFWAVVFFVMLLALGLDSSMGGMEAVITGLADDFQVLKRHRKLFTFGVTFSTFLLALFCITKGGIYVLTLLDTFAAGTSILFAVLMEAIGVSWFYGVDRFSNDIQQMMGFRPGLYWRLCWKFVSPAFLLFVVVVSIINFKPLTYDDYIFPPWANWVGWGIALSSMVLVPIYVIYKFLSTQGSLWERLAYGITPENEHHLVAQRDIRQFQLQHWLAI
# In short: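 Radioligand competition isotherms for human NET; IC50 from non-linear regression, converted to Ki via the Cheng-Prusoff equation; Ki averaged over repeated experiments.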
# CYP3A4 = CYP3A4 (Homo sapiens, UniProt P08684); test: Inhibition of CYP3A4 (unknown origin) at 10 uM relative to control; assay type: ADME
# Sequence of CYP3A4 (P08684 whole entry, canonical isoform): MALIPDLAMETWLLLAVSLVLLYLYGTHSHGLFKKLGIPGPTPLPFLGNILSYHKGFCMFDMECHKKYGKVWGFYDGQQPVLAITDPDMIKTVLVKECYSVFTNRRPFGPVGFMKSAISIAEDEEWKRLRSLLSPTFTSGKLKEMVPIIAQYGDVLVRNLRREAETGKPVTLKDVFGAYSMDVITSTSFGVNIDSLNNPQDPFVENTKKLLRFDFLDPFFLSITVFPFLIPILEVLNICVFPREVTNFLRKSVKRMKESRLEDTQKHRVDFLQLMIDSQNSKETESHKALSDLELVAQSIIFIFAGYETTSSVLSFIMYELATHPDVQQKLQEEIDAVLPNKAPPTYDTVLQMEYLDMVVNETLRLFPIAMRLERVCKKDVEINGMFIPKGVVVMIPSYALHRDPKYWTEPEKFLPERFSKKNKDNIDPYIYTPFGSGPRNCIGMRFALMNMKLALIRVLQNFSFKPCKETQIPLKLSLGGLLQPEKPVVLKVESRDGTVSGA
# In short: (§1)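 Each CYP isoform inhibition assay run with test compound at 10 µM; reported as percent inhibition.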
# CYP2D6 = CYP2D6 (Homo sapiens, UniProt P10635); test: Inhibition of CYP2D6 (unknown origin) at 10 uM relative to control; assay type: ADME; in short: as §1
# [11] = Kinetic solubility of the compound in PBS at pH 7.4 measured after 2 hrs; assay type: physicochemical; settings: buffer, pH 7.4, 2 h
# [12] = Apparent permeability across basolateral to apical side in MDCK-MDR1 cells; assay type: ADME, cell-based, Canis lupus familiaris; settings: dog
# [13] = Clearance in Sprague-Dawley rat at 20 mg/kg, po; assay type: ADME, organism-based; settings: in vivo
# In short: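 Male Sprague-Dawley rats (200–250 g, n = 3/group) dosed po at 20 mg/kg in 10% DMSO:90% HP-β-CD. Retro-orbital blood taken from 0.25 to 24 h. Noncompartmental analysis; mean ± SEM.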
# [14] = Volume of distribution at steady state in Sprague-Dawley rat at 10 mg/kg, iv; assay type: ADME, organism-based; settings: in vivo
# In short: (§2)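 Male Sprague-Dawley rats, 200–250 g, n = 3/group, randomly assigned; dosed 10 mg/kg iv or 20 mg/kg po in 10% DMSO:90% HP-β-CD. Retro-orbital blood sampled predose and 0.08 (iv only), 0.25, 0.5, 1, 2, 4, 8, 24 h. Noncompartmental analysis; Cmax read directly from plasma concentration–time plot; mean ± SEM.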
# [15] = Volume of distribution at steady state in Sprague-Dawley rat at 20 mg/kg, po; assay type: ADME, organism-based; settings: in vivo; in short: as §2
# [16] = Cmax in Sprague-Dawley rat at 10 mg/kg, iv; assay type: ADME, organism-based; set-up: dose 10 mg/kg, route intravenous; settings: in vivo; in short: as §2
# [17] = Cmax in Sprague-Dawley rat at 20 mg/kg, po; assay type: ADME, organism-based; set-up: dose 20 mg/kg, route oral; settings: in vivo; in short: as §2
# [18] = AUC (0 to infinity) in Sprague-Dawley rat at 10 mg/kg, iv; assay type: ADME, organism-based; set-up: dose 10 mg/kg, route intravenous, time infinity; settings: in vivo
# [19] = Ratio of drug level in brain to plasma in Sprague-Dawley rat at 10 mg/kg, iv after 0.25 hrs; assay type: ADME, organism-based
# In short: (§3)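 Male Sprague-Dawley rats, n = 3/group, given 10 mg/kg iv in 10% DMSO:90% HP-β-CD. Brain and plasma collected at 0.25 and 1 h after dosing. Brain concentration (ng/g) divided by plasma concentration (ng/mL); mean ± SEM.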
# [20] = Ratio of drug level in brain to plasma in Sprague-Dawley rat at 10 mg/kg, iv after 1 hr; assay type: ADME, organism-based; in short: as §3
# Rattus norvegicus = test: In vivo agonist activity at 5HT2CR in Sprague-Dawley rat assessed as increase in number of rat choosing drug associated lever at 0.5 to 5 mg/kg, ip treated 30 mins prior to test by drug discrimination test; assay type: organism-based; settings: 0.5 h
# In short: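 Male Sprague-Dawley rats (n = 13), water-restricted, trained to discriminate WAY163909 (0.75 mg/kg ip, 15 min pretreatment) from saline in a two-lever FR20 water-reinforced task. Test compound given ip at 0.5, 1.0, 2.0 and 5.0 mg/kg, 30 min before a 15 min test. Read-out is the percentage of rats selecting the WAY163909 lever; response rate is also recorded.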
smiles,measurement,setting,value
O=C(NC[C@H](O)CO)[C@@H]1C[C@H](c2ccccc2)CCN1 (mixture of isomers),inhibition,[1],47.5%
same,inhibition,[2],9.4%
same,inhibition,[3],19.4%
same,inhibition,[4],7.5%
same,inhibition,[5],2.5%
same,inhibition,[6],22.3%
same,inhibition,[7],26.9%
same,"inhibition at 1.5 h, 10 µM",5-HT2B receptor,-7.2%
same,inhibition,[8],-7.6%
same,inhibition,[9],15.3%
same,Ki,[10],2500 nM
same,inhibition at 10 µM,CYP3A4,0%
same,inhibition at 10 µM,CYP2D6,1.9%
same,Kinetic_solubility,[11],> 100 µM
same,Papp,[12],1.3 ×10⁻⁶ cm/s
same,CL/F,[13],182 mL/min/kg
same,Vdss,[14],5.4 L/kg
same,Vdss,[15],70.6 L/kg
same,Cmax,[16],2408.6 ng/mL
same,Cmax,[17],411.3 ng/mL
same,AUC,[18],3065.6 ng·h/mL
same,BPR,[19],0.07
same,BPR,[20],0.11
same,Activity,Rattus norvegicus,Non-Toxic
